Reference: ChEMBL document CHEMBL4732114, “Design and structural optimization of novel 2H-benzo[h]chromene derivatives that target AcrB and reverse bacterial multidrug resistance” (Eur J Med Chem, 2021)
In brackets after ≈: the same amount, converted by molar mass. Activity calls are given as the source filed them. The calls are words filed in the database; no cut-off is given here.

Key:
[1] = Toxicity in multidrug-resistant Escherichia coli BW25113 assessed as growth inhibition by two-fold broth dilution method
[2] = target: T1, Multidrug efflux pump subunit AcrB (Escherichia coli (strain K12)) (UniProt P31224); experiment: Inhibition of AcrB in multidrug-resistant Escherichia coli BW25113 assessed as potentiation of erythromycin-induced antibacterial activity by measuring erythromycin MIC at 128 ug/ml by checkerboard titration method (reference value: 64 ug/ml); settings: dose 128.0 µg/ml
T1 sequence (whole entry): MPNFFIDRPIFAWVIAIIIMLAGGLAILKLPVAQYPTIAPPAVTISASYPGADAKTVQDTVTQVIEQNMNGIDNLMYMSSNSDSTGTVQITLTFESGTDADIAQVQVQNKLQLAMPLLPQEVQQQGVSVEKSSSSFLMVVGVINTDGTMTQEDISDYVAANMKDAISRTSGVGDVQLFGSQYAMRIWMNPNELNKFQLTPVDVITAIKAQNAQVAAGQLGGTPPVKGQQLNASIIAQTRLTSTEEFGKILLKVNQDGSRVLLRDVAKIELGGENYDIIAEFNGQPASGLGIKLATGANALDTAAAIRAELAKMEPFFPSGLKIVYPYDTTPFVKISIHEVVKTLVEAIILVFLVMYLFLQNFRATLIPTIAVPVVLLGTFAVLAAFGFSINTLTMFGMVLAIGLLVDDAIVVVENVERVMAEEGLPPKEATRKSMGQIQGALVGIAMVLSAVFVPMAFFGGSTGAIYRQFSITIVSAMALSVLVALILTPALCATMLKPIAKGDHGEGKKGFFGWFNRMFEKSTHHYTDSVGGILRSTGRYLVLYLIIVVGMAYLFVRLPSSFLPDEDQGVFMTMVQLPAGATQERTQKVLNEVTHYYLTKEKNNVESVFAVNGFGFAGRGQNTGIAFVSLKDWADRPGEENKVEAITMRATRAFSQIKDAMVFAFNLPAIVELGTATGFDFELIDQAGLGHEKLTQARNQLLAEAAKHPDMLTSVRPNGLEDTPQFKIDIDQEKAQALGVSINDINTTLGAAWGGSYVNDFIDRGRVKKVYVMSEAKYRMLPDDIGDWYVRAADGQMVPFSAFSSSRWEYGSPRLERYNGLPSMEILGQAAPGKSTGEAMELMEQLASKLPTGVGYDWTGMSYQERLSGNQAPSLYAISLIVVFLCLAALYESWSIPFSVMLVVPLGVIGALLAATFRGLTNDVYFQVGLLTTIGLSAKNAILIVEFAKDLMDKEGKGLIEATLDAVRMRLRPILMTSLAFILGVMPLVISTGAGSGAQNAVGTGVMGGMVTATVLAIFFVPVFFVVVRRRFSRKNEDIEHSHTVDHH

[3] = target: T1, Multidrug efflux pump subunit AcrB (Escherichia coli (strain K12)); experiment: Inhibition of AcrB in multidrug-resistant Escherichia coli BW25113 assessed as potentiation of levofloxacin-induced antibacterial activity by measuring levofloxacin MIC at 32 ug/ml by checkerboard titration method (reference value: 0.06 ug/ml); settings: dose 32.0 µg/ml
[4] = target: T1, Multidrug efflux pump subunit AcrB (Escherichia coli (strain K12)); experiment: Inhibition of AcrB in Escherichia coli BW25113 assessed as reduction in glucose-induced nile red efflux at 100 uM preincubated for 15 mins followed by nile red addition and incubated for 3 hrs in shaker in presence of CCCP by fluorimetric analysis; settings: time 3.25 hrs
Procedure, shortened: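 Wild-type and AcrB-deleted cells were preloaded with Nile Red, with or without compound. Fluorescence was recorded, and efflux was triggered at 100 s with 0.2% glucose. Traces were compared with the deletion-strain level. Triplicate experiments used different cell batches.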

[5] = test system: Cell membrane; experiment: Induction of outer membrane permeabilization in wild type Escherichia coli BW25113 assessed as increase in nitrocefin hydrolysis at 128 ug/ml in presence of CCCP by spectroscopic analysis; settings: dose 128 µg/ml
Procedure, shortened: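 Intact E. coli were treated with 10 μM CCCP to block nitrocefin efflux, then given compound, nothing, or polymyxin B as permeabilizer control. Nitrocefin was added, and hydrolysis by periplasmic β-lactamase was followed as the rise in absorbance at 490 nm. Duplicate experiments were run on different days.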

[6] = target: T1, Multidrug efflux pump subunit AcrB (Escherichia coli (strain K12)); experiment: Inhibition of AcrB in multidrug-resistant Escherichia coli BW25113 assessed as potentiation of levofloxacin-induced antibacterial activity by measuring levofloxacin MIC at 128 ug/ml by checkerboard titration method (reference value: 0.06 ug/ml); settings: dose 128.0 µg/ml
[7] = target: T1, Multidrug efflux pump subunit AcrB (Escherichia coli (strain K12)); experiment: Inhibition of AcrB in multidrug-resistant Escherichia coli BW25113 assessed as potentiation of tetraphenylphosphonium-induced antibacterial activity by measuring tetraphenylphosphonium MIC at 128 ug/ml by checkerboard titration method (reference value: 1024 ug/ml); settings: dose 128.0 µg/ml
[8] = target: T1, Multidrug efflux pump subunit AcrB (Escherichia coli (strain K12)); experiment: Inhibition of AcrB in multidrug-resistant Escherichia coli BW25113 assessed as potentiation of tetraphenylphosphonium-induced antibacterial activity by measuring tetraphenylphosphonium MIC at 16 ug/ml by checkerboard titration method (reference value: 1024 ug/ml); settings: dose 16.0 µg/ml
[9] = target: T1, Multidrug efflux pump subunit AcrB (Escherichia coli (strain K12)); experiment: Inhibition of AcrB in multidrug-resistant Escherichia coli BW25113 assessed as potentiation of chloramphenicol-induced antibacterial activity by measuring chloramphenicol MIC at 16 ug/ml by checkerboard titration method (reference value: 8 ug/ml); settings: dose 16.0 µg/ml
[10] = target: T1, Multidrug efflux pump subunit AcrB (Escherichia coli (strain K12)); experiment: Inhibition of AcrB in multidrug-resistant Escherichia coli BW25113 assessed as potentiation of erythromycin-induced antibacterial activity by measuring erythromycin MIC at 16 ug/ml by checkerboard titration method (reference value: 64 ug/ml); settings: dose 16.0 µg/ml
[11] = target: T1, Multidrug efflux pump subunit AcrB (Escherichia coli (strain K12)); experiment: Inhibition of AcrB in multidrug-resistant Escherichia coli BW25113 assessed as potentiation of tetraphenylphosphonium-induced antibacterial activity by measuring tetraphenylphosphonium MIC at 64 ug/ml by checkerboard titration method (reference value: 1024 ug/ml); settings: dose 64.0 µg/ml
[12] = target: T1, Multidrug efflux pump subunit AcrB (Escherichia coli (strain K12)); experiment: Inhibition of AcrB in multidrug-resistant Escherichia coli BW25113 assessed as potentiation of chloramphenicol-induced antibacterial activity by measuring chloramphenicol MIC at 8 ug/ml by checkerboard titration method (reference value: 8 ug/ml); settings: dose 8.0 µg/ml
[13] = target: T1, Multidrug efflux pump subunit AcrB (Escherichia coli (strain K12)); settings: Escherichia coli BW25113; dose 128.0 µg/ml
[14] = target: T1, Multidrug efflux pump subunit AcrB (Escherichia coli (strain K12)); experiment: Inhibition of AcrB in multidrug-resistant Escherichia coli BW25113 assessed as potentiation of tetraphenylphosphonium-induced antibacterial activity by measuring tetraphenylphosphonium MIC at 32 ug/ml by checkerboard titration method (reference value: 1024 ug/ml); settings: dose 32.0 µg/ml
[15] = target: T1, Multidrug efflux pump subunit AcrB (Escherichia coli (strain K12)); experiment: Inhibition of AcrB in multidrug-resistant Escherichia coli BW25113 assessed as potentiation of tetraphenylphosphonium-induced antibacterial activity by measuring tetraphenylphosphonium MIC at 8 ug/ml by checkerboard titration method (reference value: 1024 ug/ml); settings: dose 8.0 µg/ml
[16] = target: T1, Multidrug efflux pump subunit AcrB (Escherichia coli (strain K12)); settings: Escherichia coli BW25113; dose 16.0 µg/ml

Structure (SMILES) | MIC [1] | MIC [2] | MIC [3] | inhibition [4] | Activity [5] | MIC [6] | MIC [7] | MIC [8] | MIC [9] | MIC [10] | MIC [11] | MIC [12] | MIC [13] | MIC [14] | MIC [15] | MIC [16]
CC1CN(C(=O)c2cc3c(OCc4ccc(Br)cc4)cccc3c3c2CCC(C)(C)O3)CC(C)O1 (centres undefined) | > 512 µg/mL | 32 µg/mL | 0.06 µg/mL | Active | Not Active | 0.06 µg/mL | 512 µg/mL | 1020 µg/mL | 8 µg/mL | 64 µg/mL | 1020 µg/mL | 8 µg/mL | 16 µg/mL (≈ 29.7 µM) | 1020 µg/mL | 1020 µg/mL | 16 µg/mL (≈ 29.7 µM)
CC1(C)CCc2c(Cn3cnnn3)cc3c(OCc4ccc([N+](=O)[O-])cc4)cccc3c2O1 | > 512 µg/mL | 64 µg/mL | 0.06 µg/mL | Active | Not Active | 0.06 µg/mL | 512 µg/mL | 1020 µg/mL | 8 µg/mL | 64 µg/mL | 1020 µg/mL | 8 µg/mL | 16 µg/mL (≈ 35.9 µM) | 1020 µg/mL | 1020 µg/mL | 16 µg/mL (≈ 35.9 µM)
CC(C)NCCOc1ccc2c(c1)OC(C)(C)CC2=O | > 512 µg/mL | 64 µg/mL | 0.03 µg/mL | Active | Not Active | 0.03 µg/mL | 1020 µg/mL | 1020 µg/mL | 8 µg/mL | 64 µg/mL | 1020 µg/mL | 8 µg/mL | 16 µg/mL (≈ 57.7 µM) | 1020 µg/mL | 1020 µg/mL | 16 µg/mL (≈ 57.7 µM)
COc1cccc(COc2cccc3c4c(c(C(=O)O)cc23)CCC(C)(C)O4)c1 | > 512 µg/mL | 16 µg/mL | 0.06 µg/mL | Active | Not Active | 0.06 µg/mL | 256 µg/mL | 1020 µg/mL | 8 µg/mL | 64 µg/mL | 512 µg/mL | 8 µg/mL | 16 µg/mL (≈ 40.8 µM) | 1020 µg/mL | 1020 µg/mL | 16 µg/mL (≈ 40.8 µM)
C=CC(=O)Nc1ccc(COc2cccc3c4c(c(C(=O)N5CCOCC5)cc23)CCC(C)(C)O4)cc1 | > 512 µg/mL | 8 µg/mL | 0.06 µg/mL | Active | Not Active | 0.01 µg/mL | 64 µg/mL | 512 µg/mL | 4 µg/mL | 16 µg/mL | 128 µg/mL | 4 µg/mL | 16 µg/mL (≈ 32 µM) | 256 µg/mL | 512 µg/mL | 16 µg/mL (≈ 32 µM)
CC1(C)CCc2c(-c3nnco3)cc3c(OCc4ccccc4)cccc3c2O1 | > 512 µg/mL | 16 µg/mL | 0.06 µg/mL | Active | Not Active | 0.06 µg/mL | 128 µg/mL | 512 µg/mL | 8 µg/mL | 64 µg/mL | 512 µg/mL | 8 µg/mL | 16 µg/mL (≈ 41.4 µM) | 512 µg/mL | 512 µg/mL | 16 µg/mL (≈ 41.4 µM)
CC1(C)CCc2c(Cn3cnnn3)cc3c(OCc4ccc(OC(F)(F)F)cc4)cccc3c2O1 | > 512 µg/mL | 32 µg/mL | 0.06 µg/mL | Active | Not Active | 0.06 µg/mL | 1020 µg/mL | 1020 µg/mL | 8 µg/mL | 64 µg/mL | 1020 µg/mL | 8 µg/mL | 16 µg/mL (≈ 33 µM) | 1020 µg/mL | 1020 µg/mL | 16 µg/mL (≈ 33 µM)
CC1(C)CCc2c(C(=O)N3CCOCC3)cc3c(OCc4ccccc4)cccc3c2O1 | > 512 µg/mL | 8 µg/mL | 0.03 µg/mL | Active | Not Active | 0.03 µg/mL | 64 µg/mL | 512 µg/mL | 4 µg/mL | 64 µg/mL | 512 µg/mL | 8 µg/mL | 16 µg/mL (≈ 37.1 µM) | 512 µg/mL | 512 µg/mL | 16 µg/mL (≈ 37.1 µM)
Cc1ccc(COc2cccc3c4c(c(-c5nnco5)cc23)CCC(C)(C)O4)cc1 | > 512 µg/mL | 8 µg/mL | 0.03 µg/mL | Active | Not Active | 0.01 µg/mL | 64 µg/mL | 512 µg/mL | 8 µg/mL | 32 µg/mL | 512 µg/mL | 8 µg/mL | 16 µg/mL (≈ 40 µM) | 512 µg/mL | 512 µg/mL | 16 µg/mL (≈ 40 µM)
